Reference: ChEMBL document CHEMBL1275400, “Design, synthesis, and DNA-binding of N-alkyl(anilino)quinazoline derivatives” (J Med Chem, 2010)
Active and inactive are the calls of the source. No cut-off for these calls is given here.

Legend:
[1] = tested on: Calf thymus DNA; experiment: Binding affinity to calf thymus DNA in BPE buffer assessed as change in melting temperature at drug/DNA base pair ratio 1; assay type: nucleic-acid assay; details: Bos taurus
Procedure, shortened: (§1)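 Melting curves are read at 260 nm in BPE buffer, pH 7.1 (6 mM Na2HPO4, 2 mM NaH2PO4, 1 mM EDTA), in Peltier-heated 10 mm quartz cuvettes. Temperature rises from 20 to 100 °C at 1 °C/min and is monitored with a platinum probe. Tm is taken as the midpoint of the hyperchromic transition.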

[2] = tested on: Nucleic Acid; experiment: Binding affinity to poly(dA-dT)2 in BPE buffer assessed as change in melting temperature at drug/DNA base pair ratio 1; assay type: nucleic-acid assay; procedure, shortened: as §1
[3] = molecular target: T1, DNA topoisomerase 1 (Homo sapiens) (UniProt P11387); experiment: Inhibition of human recombinant topoisomerase 1-mediated supercoiled pUC19 DNA relaxation up to 100 uM […] by agarose gel electrophoresis analysis; details: in the assay text read “45 mins” for “2 hrs”
T1 sequence (whole entry): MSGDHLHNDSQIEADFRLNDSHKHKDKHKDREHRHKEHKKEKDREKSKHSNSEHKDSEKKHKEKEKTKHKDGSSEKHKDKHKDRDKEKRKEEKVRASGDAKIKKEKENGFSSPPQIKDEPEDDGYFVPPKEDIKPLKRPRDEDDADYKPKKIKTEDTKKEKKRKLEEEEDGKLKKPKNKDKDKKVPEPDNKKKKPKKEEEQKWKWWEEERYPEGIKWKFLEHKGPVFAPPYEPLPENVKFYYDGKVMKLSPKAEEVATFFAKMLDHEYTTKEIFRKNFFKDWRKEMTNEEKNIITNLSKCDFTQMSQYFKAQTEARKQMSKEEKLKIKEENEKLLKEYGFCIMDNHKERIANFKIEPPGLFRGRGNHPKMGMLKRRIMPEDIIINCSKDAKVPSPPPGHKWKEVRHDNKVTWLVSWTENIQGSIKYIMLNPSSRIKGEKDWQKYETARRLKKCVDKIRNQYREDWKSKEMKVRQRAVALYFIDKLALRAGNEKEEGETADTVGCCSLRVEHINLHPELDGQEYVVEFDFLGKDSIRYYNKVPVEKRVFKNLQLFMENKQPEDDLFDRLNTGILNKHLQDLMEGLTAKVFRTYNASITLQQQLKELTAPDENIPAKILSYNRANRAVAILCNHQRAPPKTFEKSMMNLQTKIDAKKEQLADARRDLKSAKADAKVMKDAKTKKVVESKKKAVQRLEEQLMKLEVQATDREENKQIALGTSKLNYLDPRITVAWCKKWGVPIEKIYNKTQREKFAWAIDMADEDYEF
Procedure, shortened: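 Supercoiled pUC19 (130 ng) is incubated with 4 units of recombinant human topoisomerase I for 45 min at 37 °C. The relaxation buffer is 50 mM Tris pH 7.8, 50 mM KCl, 10 mM MgCl2, 1 mM DTT and 1 mM EDTA, with graded drug. Reactions are stopped with 0.25% SDS and 250 μg/mL proteinase K. Samples are run on 1% agarose for 2 h at 120 V and stained with ethidium bromide.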

[4] = tested on: PC-3; experiment: Antiproliferative activity against human PC3 cells after 72 hrs by MTS assay; assay type: functional, cell-based; details: PC-3, 72 h
[5] = tested on: MCF7; experiment: Antiproliferative activity against human MCF7 cells after 72 hrs by MTS assay; assay type: functional, cell-based; details: MCF7, 72 h
[6] = tested on: Calf thymus DNA; experiment: Binding affinity to calf thymus DNA in BPE buffer at drug/DNA base pair ratio up to 10 by UV spectroscopic analysis; assay type: nucleic-acid assay; details: Bos taurus
Procedure, shortened: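 Absorption spectra are recorded in BPE buffer, pH 7.1, at a constant drug concentration of 20 μM. Aliquots of concentrated calf thymus DNA are added to cover a range of DNA-phosphate/drug ratios.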

[7] = tested on: HT-29; experiment: Antiproliferative activity against human HT-29 cells after 72 hrs by MTS assay; assay type: functional, cell-based; details: HT-29, 72 h
[8] = tested on: Calf thymus DNA; experiment: Binding affinity to calf thymus DNA at drug/DNA base pair ratio up to 4 by circular dichroism analysis; assay type: nucleic-acid assay; details: Bos taurus
Procedure, shortened: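 CD spectra are recorded in 1 mM sodium cacodylate buffer, pH 7.0, in 10 mm quartz cuvettes, averaging four scans. A 50 μM drug solution is diluted stepwise with 5 mM DNA. Alternatively, the drug–DNA complex at high P/D is diluted with pure ligand solution to reach the desired drug/DNA ratio.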

[9] = tested on: Nucleic Acid; experiment: Binding affinity to DNA assessed as inhibition of cleavage of DNA substrate up to 100 uM by Dnase1 footprinting assay; assay type: nucleic-acid assay
Procedure, shortened: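 DNase I is then added to a final concentration of about 0.01 unit/mL. Digestion runs 3 min and is stopped by freeze-drying. Protected sites are localized on the gel.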

SMILES | ΔTm [1] [°C] | ΔTm [2] [°C] | also measured
COc1cc2ncnc(N(C)c3cccc(C(F)(F)F)c3)c2cc1OC | 5.8 | 9.5 | –
COc1cc2ncnc(Oc3cccc(Br)c3)c2cc1OC | 0.7 | 0.7 | –
COc1ccc(NC(=O)Nc2cccc(Oc3ncnc4cc(OC)c(OC)cc34)c2)cc1 | 0.2 | 0.3 | –
COc1cc2ncnc(Nc3cccc(C(F)(F)F)c3)c2cc1OC | 0.2 | 0.5 | –
COc1cc2ncnc(Oc3ccc(Br)cc3F)c2cc1OC | 0.8 | 0.5 | –
COc1cc2ncnc(N(C)c3cccc(Br)c3)c2cc1OC | 8.1 | 12.2 | inhibition [3]: inactive
COc1cc2ncnc(Nc3cc(Br)ccc3Br)c2cc1OC | 0.4 | 0.5 | –
CCCN(c1ccc(C)c(Br)c1)c1ncnc2cc(OC)c(OC)cc12 | 7 | 12.6 | –
Fc1ccc(Nc2ncnc3cc4c(cc23)OCO4)cc1Cl | 0.3 | 0.4 | –
COc1cc2ncnc(N(C)c3ccc(C)c(C(F)(F)F)c3)c2cc1OC | 7.8 | 11 | –
COc1cc2ncnc(Oc3ccc(NC(=O)Nc4ccccc4)cc3)c2cc1OC | 0.4 | 0.5 | –
CN(c1ccc(Br)cc1F)c1ncnc2cc3c(cc12)OCO3 | 3.6 | 4.2 | –
COc1cc2ncnc(Nc3cccc(C)c3)c2cc1OC | 0.3 | 0.3 | –
COc1cc2ncnc(N(CCN(C)C)c3ccc(C)c(Br)c3)c2cc1OC | 9.9 | 20 | –
COc1cc2ncnc(N(c3ccc(C)c(Br)c3)C(C)C)c2cc1OC | 5.8 | 12.4 | –
COc1cc2ncnc(Oc3cccc(NC(=O)Nc4ccccc4)c3)c2cc1OC | 0.4 | 0.5 | –
COc1cc2ncnc(Nc3ccc(C)c(C(F)(F)F)c3)c2cc1OC | 0.4 | 0.5 | –
COc1cc2ncnc(Nc3ccc(C)c(Cl)c3)c2cc1OC | 0.3 | 0.4 | –
COc1cc2ncnc(Nc3ccc(C)c(Br)c3)c2cc1OC | 0.2 | 0.4 | –
COc1cc2ncnc(N(C)c3cccc(F)c3)c2cc1OC | 7.3 | 9.8 | –
COc1cc2ncnc(N(C)c3cccc(NC(=O)Nc4ccc(F)c(Cl)c4)c3)c2cc1OC | 7.7 | 10.5 | –
COc1cc2ncnc(N(C)c3ccc(NC(=O)Nc4ccccc4)cc3)c2cc1OC | 0.4 | 0.6 | –
COc1cc2ncnc(N(C)c3ccc(C)c(F)c3)c2cc1OC | 7.3 | 11.3 | –
COc1cc2ncnc(Oc3ccc(F)c(Cl)c3)c2cc1OC | 1.2 | 0.5 | –
COc1cc2ncnc(N(C)c3cccc(Cl)c3)c2cc1OC | 7.7 | 12.4 | –
Fc1cc(Br)ccc1Nc1ncnc2cc3c(cc12)OCO3 | 0.3 | 0.5 | –

SMILES | ΔTm [1] [°C] | ΔTm [2] [°C] | also measured
COc1cc2ncnc(N(C)c3cccc(NC(=O)NC4CCCCC4)c3)c2cc1OC | 5.7 | 9.7 | –
COc1ccc(NC(=O)Nc2ccc(Oc3ncnc4cc(OC)c(OC)cc34)cc2)cc1 | 0.3 | 0.5 | –
COc1cc2ncnc(Nc3cccc(Br)c3)c2cc1OC | 0.2 | 0.4 | IC50 [4]: > 10 µM; IC50 [5]: 4.7 µM; Activity [6]: Active; inhibition [3]: inactive; IC50 [7]: 10.1 µM; Activity [8]: Active
COc1cc2ncnc(Nc3ccc(F)c(Cl)c3)c2cc1OC | 0.2 | 0.4 | –
COc1cc2ncnc(N(C)c3ccc(C(F)(F)F)cc3)c2cc1OC | 6.5 | 9.1 | –
COc1cc2ncnc(N(C)c3ccc(Br)cc3F)c2cc1OC | 1.4 | 3.3 | –
CCN(c1ccc(C)c(Br)c1)c1ncnc2cc(OC)c(OC)cc12 | 8.8 | 13.4 | –
COc1cc2ncnc(Nc3cccc(F)c3)c2cc1OC | 0.2 | 0.4 | –
COc1cc2ncnc(N(C)c3ccc(C)c(Cl)c3)c2cc1OC | 8.9 | 13.7 | –
COc1cc2ncnc(N(C)c3cccc(C)c3)c2cc1OC | 7.1 | 9.7 | –
CN(c1ccc(F)c(Cl)c1)c1ncnc2cc3c(cc12)OCO3 | 2.8 | 4.6 | –
CCCCNC(=O)Nc1cccc(N(C)c2ncnc3cc(OC)c(OC)cc23)c1 | 5.7 | 8.1 | –
CCNC(=O)Nc1cccc(N(C)c2ncnc3cc(OC)c(OC)cc23)c1 | 5.2 | 7.9 | –
COc1cc2ncnc(Nc3ccc(Br)cc3F)c2cc1OC | 0.1 | 0.3 | –
COc1cc2ncnc(N(CCN3CCCCC3)c3ccc(C)c(Br)c3)c2cc1OC | 13.5 | 27.7 | Activity [9]: Active
CCCCNC(=O)Nc1ccc(N(C)c2ncnc3cc(OC)c(OC)cc23)cc1 | 0.3 | 0.4 | –
COc1cc2ncnc(Nc3ccc(C(F)(F)F)cc3)c2cc1OC | 0.1 | 0.5 | –
COc1cc2ncnc(Nc3ccc(Br)cc3)c2cc1OC | 3.9 | 0.2 | –
COc1cc2ncnc(N(C)c3ccc(F)c(Cl)c3)c2cc1OC | 6.1 | 10.5 | –
COc1cc2ncnc(N(C)c3cc(Br)ccc3Br)c2cc1OC | 1.6 | 3.3 | –
COc1ccc(NC(=O)Nc2cccc(N(C)c3ncnc4cc(OC)c(OC)cc34)c2)cc1 | 6.8 | 11 | –
COc1cc2ncnc(Nc3cccc(Cl)c3)c2cc1OC | 1.8 | 0.3 | –
COc1cc2ncnc(N(C)c3ccc(Br)cc3)c2cc1OC | 6 | 10.8 | –
COc1cc2ncnc(N(Cc3ccccc3)c3ccc(C)c(Br)c3)c2cc1OC | 6.5 | 9.6 | –
COc1cc2ncnc(N(C)c3cccc(NC(=O)Nc4ccccc4)c3)c2cc1OC | 6 | 9.9 | –
COc1cc2ncnc(Nc3ccc(C)c(F)c3)c2cc1OC | 0.2 | 0.5 | –
